A selection: hits, their analogues and other compounds. The true share with any hit is near 3.5%.
MrgX1 antag: blocks BAM8-22 activation of human MrgX1 receptor | B-score at 10 µM | MRGX1-HEK293 calcium flux, Fluo-4, BAM8-22 antagonism; stronger effect = lower value | AID 588676 | actives 1.3% (n = 310,000) | Q96LB2;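 active = calcium-response B-score plate-corrected more than 3 library SD below zero, starting fluorescence within 5 deviations, no agonist response on first addition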;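 note: peak minus trough fluorescence over baseline after final BAM8-22 challenge near maximal dose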
Target sequence (Q96LB2 whole entry, looked up): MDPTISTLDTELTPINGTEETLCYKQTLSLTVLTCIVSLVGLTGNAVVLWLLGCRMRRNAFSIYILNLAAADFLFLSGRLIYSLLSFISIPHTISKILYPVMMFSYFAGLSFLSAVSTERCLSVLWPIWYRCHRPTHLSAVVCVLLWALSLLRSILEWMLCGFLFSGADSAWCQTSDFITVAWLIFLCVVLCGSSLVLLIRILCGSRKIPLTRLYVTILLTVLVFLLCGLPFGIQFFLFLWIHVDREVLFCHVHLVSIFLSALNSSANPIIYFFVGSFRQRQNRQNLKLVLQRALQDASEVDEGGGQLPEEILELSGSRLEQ
MrgX1 allo act: human MrgX1 positive allosteric modulation, primary screen. Q96LB2. MrgX1-HEK293, Fluo-4 calcium flux, FDSS; stronger effect = higher value. B-score at 10 µM. actives 0.63% (n = 310,000). AID 588675;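 active = plate-corrected calcium response at least 3 library SD above typical, normal starting fluorescence, not activating the receptor alone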;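 note: compound read alongside a low EC10 to EC30 dose of BAM8-22 agonist; peak minus trough fluorescence over baseline measured at the second addition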
RGS4 inh: human RGS4 inhibition. HEK293 M3R/RGS4 inducible, Fluo-4 calcium flux; stronger effect = higher value; triggered by carbachol at its EC20. B-score at 10 µM. actives 0.45% (n = 310,000);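 active = B-score, a plate-corrected calcium signal, over three deviations above library mean, with baseline fluorescence within five deviations of library mean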;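 note: RGS4 expression induced by doxycycline in cells with stable M3 receptor; B-score is computed from the integrated fluorescence ratio over baseline after carbachol; higher B-score means a larger calcium signal and so more RGS4 inhibition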
Target sequence (P49798 whole entry, looked up): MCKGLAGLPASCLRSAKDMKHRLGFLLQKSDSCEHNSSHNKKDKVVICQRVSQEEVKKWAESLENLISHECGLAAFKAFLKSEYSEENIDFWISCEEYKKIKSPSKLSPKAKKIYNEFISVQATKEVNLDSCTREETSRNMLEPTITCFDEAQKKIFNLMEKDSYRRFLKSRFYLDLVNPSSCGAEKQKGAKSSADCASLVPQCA
MrgX1 agonist: human MrgX1 receptor agonism, primary screen. MrgX1-HEK293 cells, Fluo-4 calcium fluorescence, agonist mode; stronger effect = higher value. B-score at 10 µM. actives 0.44% (n = 310,000). AID 588627. Q96LB2;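 active = calcium response B-score plate-corrected fluorescence ratio at least 3 library SD, with starting fluorescence B-score inside 5 SD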
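Material: HEK293 cells stably expressing human MrgX1 receptor | Quantity: 15,000 cells per well | Times: Cells plated overnight, dye loaded 0.5 h 37 °C, 0.5 h room temperature | Measured by: Kinetic Fluo-4 NW fluorescence of intracellular calcium | Control set: Positive and negative controls per plate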
RGS4 act: RGS4 potentiation or activation; HEK293 M3R/inducible RGS4, carbachol calcium flux Fluo4; stronger effect = lower value; B-score at 10 µM; actives 0.92% (n = 310,000); AID 463111;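 active = B-score of the integrated calcium signal more than 4 SD below the library mean, with starting fluorescence not abnormally high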;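 note: negative B-score means reduced calcium response which marks RGS4 activation or potentiation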
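Material: Inducible-RGS4 HEK293 cells carrying M3 receptor; also added: carbachol at ECmax as muscarinic agonist stimulus; incubation: compound preincubation 20 min at room temperature before agonist; signal: Fluo4-AM (2 µM) calcium-flux fluorescence, kinetic read; measure: integrated calcium ratio converted to B score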
RGS4 inh valid: validation of RGS4 inhibitors | shares compounds with RGS4 inh | HEK293 M3R/RGS4, carbachol calcium Fluo-4 fluorescence; carbachol added at its EC20; 0 = buffer wells, 100 = carbachol control | calcium response, % at 10 µM | actives 65% (n = 1,700) | AID 492999;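 active = duplicate-averaged calcium response above the buffer-only control mean plus 5 SD of those controls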;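 note: integrated fluorescence ratio F max minus min over baseline F0; higher response in RGS4-induced cells means RGS4 inhibition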
M3R Ca ctr: counter-screen for RGS4 inhibitors: effect in non-induced cells | shares compounds with RGS4 inh | HEK293 M3R non-induced, carbachol calcium Fluo-4; submaximal (EC20) carbachol stimulus; buffer wells 0%, carbachol control wells 100% | activity (percent), % at 10 µM | actives 20% (n = 1,900); call rule not given here;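 note: RGS4 induction absent so cells express M3R without RGS4; higher means more calcium signal and flags a non-specific hit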
RGS4 inh ctr2: second counter-screen for RGS4 inhibitors: non-induced cells without carbachol; shares compounds with RGS4 inh; calcium response (agonist-mode artifact), % at 10 µM; actives 22% (n = 1,900); AID 493001; HEK293 M3R/RGS4 non-induced, Fluo-4 calcium, no carbachol; normalised: buffer wells 0%, carbachol wells 100%;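 active = duplicate-averaged calcium rise in uninduced cells above buffer wells' mean plus 5 SD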
MrgX1 ag reconf: confirmation of human MrgX1 receptor agonists. MrgX1-HEK293, Fluo-4 calcium fluorescence, FDSS. actives 78% (n = 600). activation, % at 10 µM. shares compounds with MrgX1 agonist. AID 602412;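 active = calcium signal rise, corrected for plate position, at least 3 library SD high, with starting brightness within 5 such deviations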
HEK293 Ca flux: MrgX1 antagonist counter-screen hit in parental HEK293 cells; shares compounds with MrgX1 antag; Fluo-4 calcium fluorescence, FDSS; fluorescence ratio F(max-min)/F0 at 10 µM; actives 2% (n = 4,000); AID 624111;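 active = duplicate-averaged calcium fluorescence ratio at least three times the standard deviation of buffer wells, a nonspecific response in parental cells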
HEK293 Ca counter: activity in parental HEK293 cells without MrgX1 | fluorescence ratio F(max-min)/F0 at 10 µM | shares compounds with MrgX1 antag | parental HEK293 calcium flux, Fluo-4 fluorescence ratio; stronger effect = higher value | actives 0.4% (n = 4,000);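 active = calcium fluorescence ratio, averaged over duplicates, at least 3 SD of the buffer-well ratio, meaning a nonspecific response in receptor-free cells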;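 note: untransfected parental HEK293 lacking MrgX1 used as counterscreen for MrgX1 allosteric activators; fluorescence change taken during the second addition on a kinetic imager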
HEK293 Ca cntr2: activity in parental HEK293 cells lacking MrgX1 receptor; fluorescence ratio F(max-min)/F0 at 10 µM; actives 8.7% (n = 4,000); shares compounds with MrgX1 antag; Fluo-4 calcium fluorescence (FDSS); stronger effect = higher value; AID 624115;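 active = calcium fluorescence ratio at least three times the spread of buffer wells, meaning a non-specific response in parental cells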
An asterisk follows results filed as active.

What do the screens show for `CN1C(=O)C(=Cc2ccc(Sc3ccccc3)o2)C(=O)N(C)C1=S`?
MrgX1 antag: inactive; MrgX1 allo act: inactive; RGS4 inh: inactive; MrgX1 agonist: inactive; RGS4 act: inactive; RGS4 inh valid: inactive; M3R Ca ctr: inactive; RGS4 inh ctr2: 8.5%*

What do the screens show for `COc1cccc(N2C(=O)NC(=O)C3(Cc4cc(C)ccc4N(C)C3)C2=O)c1` (configuration not stated)?
MrgX1 antag: inactive; MrgX1 allo act: inactive; RGS4 inh: inactive; MrgX1 agonist: inactive; RGS4 act: inactive

What do the screens show for `O=C1NC(=O)N(Cc2ccco2)C(=O)/C1=C/C=C/c1ccco1`?
MrgX1 antag: inactive; MrgX1 allo act: inactive; RGS4 inh: 5.41*; MrgX1 agonist: 36.4*; RGS4 act: inactive; RGS4 inh valid: inactive; M3R Ca ctr: inactive; RGS4 inh ctr2: inactive

Results for CCN(CC)C(=O)Cn1cc(/C=C2\C(=O)NC(=O)N(c3ccccc3F)C2=O)c2ccccc21 ?
MrgX1 antag: inactive; MrgX1 allo act: inactive; RGS4 inh: 6.59*; MrgX1 agonist: 26.8*; RGS4 act: inactive; RGS4 inh valid: 37.5%*; M3R Ca ctr: inactive; RGS4 inh ctr2: 429.5%*

What do the screens show for `O=C1CC(c2cccnc2)=NN1c1ccccc1`?
MrgX1 antag: inactive; MrgX1 allo act: inactive; RGS4 inh: inactive; MrgX1 agonist: inactive; RGS4 act: inactive

What do the screens show for `COc1ccc(OCC#CCN2CCC(C)CC2)cc1`?
MrgX1 antag: inactive; MrgX1 allo act: inactive; RGS4 inh: inactive; MrgX1 agonist: inactive; RGS4 act: inactive

Results for O=C1Nc2ccccc2C1Cc1nc2ccccc2c(=O)n1-c1ccccc1 (configuration not stated) ?
MrgX1 antag: inactive; MrgX1 allo act: inactive; RGS4 inh: inactive; MrgX1 agonist: inactive; RGS4 act: inactive

How did FC(F)(F)c1cccc(N2CCNCC2)c1 do in these assays?
MrgX1 antag: inactive; MrgX1 allo act: inactive; RGS4 inh: inactive; MrgX1 agonist: inactive; RGS4 act: inactive

What do the screens show for `COc1ccc(N2C(=O)/C(=C/c3ccc(C)o3)C(=O)NC2=S)cc1`?
RGS4 inh: inactive; RGS4 act: inactive; M3R Ca ctr: 33.0%*; RGS4 inh ctr2: 12.0%*

How did Cc1ccccc1NP(=O)(Oc1ccccc1F)Oc1ccccc1F do in these assays?
MrgX1 antag: inactive; MrgX1 allo act: inactive; RGS4 inh: inactive; MrgX1 agonist: inactive; RGS4 act: -7.53*; RGS4 inh valid: inactive; M3R Ca ctr: inactive; RGS4 inh ctr2: inactive

What do the screens show for `CCOP(=S)(OCC)SCC(=O)NC(C(=O)O)C(C)C` (configuration not stated)?
MrgX1 antag: inactive; MrgX1 allo act: inactive; RGS4 inh: inactive; MrgX1 agonist: inactive; RGS4 act: inactive

Results for O=C(NCc1cccnc1)NC1CCCCC1 ?
MrgX1 antag: inactive; MrgX1 allo act: inactive; RGS4 inh: inactive; MrgX1 agonist: inactive; RGS4 act: inactive

What do the screens show for `O=C1NC(=O)N(c2ccccc2F)C(=O)/C1=C/c1ccc(Oc2ccc([N+](=O)[O-])cn2)cc1`?
MrgX1 antag: inactive; MrgX1 allo act: inactive; RGS4 inh: inactive; MrgX1 agonist: inactive; RGS4 act: inactive

Results for CNc1ccc2oc(C[C@H]3O[C@@]4(CC[C@H]3C)O[C@H]([C@H](C)C(=O)c3ccc[nH]3)[C@H](C)C[C@H]4C)nc2c1C(=O)O ?
MrgX1 antag: inactive; MrgX1 allo act: inactive; RGS4 inh: inactive; MrgX1 agonist: 160*; RGS4 act: inactive; MrgX1 ag reconf: 822.7%*; HEK293 Ca flux: inactive; HEK293 Ca counter: inactive; HEK293 Ca cntr2: 158*

Results for O=C1NC(=O)N(c2ccc3c(c2)OCO3)C(=O)/C1=C/c1cccs1 ?
MrgX1 antag: inactive; MrgX1 allo act: inactive; RGS4 inh: 13.5*; MrgX1 agonist: inactive; RGS4 act: inactive; RGS4 inh valid: 18.0%*; M3R Ca ctr: 34.5%*; RGS4 inh ctr2: inactive

What do the screens show for `CCOc1cc2c(cc1OCC)-n1cccc1C(c1ccc(F)cc1)NC2` (configuration not stated)?
MrgX1 antag: inactive; MrgX1 allo act: inactive; RGS4 inh: inactive; MrgX1 agonist: inactive; RGS4 act: inactive

What do the screens show for `c1ccc(CN2CCNCC2)nc1`?
MrgX1 antag: inactive; MrgX1 allo act: inactive; RGS4 inh: inactive; MrgX1 agonist: inactive; RGS4 act: inactive

What do the screens show for `CN1CCN(c2ccc3c(c2)S(=O)(=O)c2ccccc2C3=O)CC1`?
MrgX1 antag: inactive; MrgX1 allo act: inactive; RGS4 inh: inactive; MrgX1 agonist: 28.2*; RGS4 act: inactive; MrgX1 ag reconf: inactive; HEK293 Ca flux: inactive; HEK293 Ca counter: inactive; HEK293 Ca cntr2: 50.8*

How did COc1ccc(-n2c(/C=C3/C(=O)Nc4ccccc43)nc3ccccc3c2=O)cc1 do in these assays?
MrgX1 antag: inactive; MrgX1 allo act: inactive; RGS4 inh: inactive; MrgX1 agonist: inactive; RGS4 act: inactive

How did CCOc1cccc(CNC2CN3CCC2CC3)c1 (configuration not stated) do in these assays?
MrgX1 antag: inactive; MrgX1 allo act: inactive; RGS4 inh: inactive; MrgX1 agonist: inactive; RGS4 act: inactive

How did CN1C(=O)C(=Cc2ccc(Sc3ccccc3)o2)C(=O)N(C)C1=O do in these assays?
MrgX1 antag: inactive; MrgX1 allo act: inactive; RGS4 inh: 26.5*; MrgX1 agonist: inactive; RGS4 act: inactive; RGS4 inh valid: 23.0%*; M3R Ca ctr: inactive; RGS4 inh ctr2: 210.5%*

Source: PubChem (Johns Hopkins Ion Channel Center)
